Experimental data from ChEMBL document CHEMBL1800024, “A novel class of trans-methylpyrazoline analogs of combretastatins: synthesis and in-vitro biological testing” (Eur J Med Chem, 2011).
≈ marks a conversion by molar mass, not a printed value.

Assays:
L1210 = test: Cytotoxicity against mouse L1210 cells after 72 hrs by MTT assay; type: functional, cell-based; conditions: L1210, 72 h
Method in brief: (§1)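 Murine B16 melanoma and L1210 lymphoma cells in culture were exposed to compound continuously for 72 h. Viability was read by MTT assay, and IC₅₀ was derived from growth inhibition.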

B16 = test: Cytotoxicity against mouse B16 cells after 72 hrs by MTT assay; type: functional, cell-based; conditions: B16, 72 h; method in brief: as §1
HL-60(TB) = test: Growth inhibition of human HL-60(TB) cells; type: functional
MOLT-4 = test: Growth inhibition of human MOLT4 cells; type: functional
NCI-H23 = test: Growth inhibition of human NCI-H23 cells; type: functional
NCI-H322M = test: Growth inhibition of human NCI-H322M cells; type: functional
NCI-H522 = test: Growth inhibition of human NCI-H522 cells; type: functional
HCT-116 = test: Growth inhibition of human HCT116 cells; type: functional
SF-295 = test: Growth inhibition of human SF295 cells; type: functional
SF-539 = test: Growth inhibition of human SF539 cells; type: functional
SNB-19 = test: Growth inhibition of human SNB19 cells; type: functional
U-251 = test: Growth inhibition of human U251 cells; type: functional
LOX IMVI = test: Growth inhibition of human LOXIMVI cells; type: functional
Malme-3M = test: Growth inhibition of human MALME-3M cells; type: functional
SK-MEL-5 = test: Growth inhibition of human SK-MEL-5 cells; type: functional
UACC-257 = test: Growth inhibition of human UACC257 cells; type: functional
SK-OV-3 = test: Growth inhibition of human SKOV3 cells; type: functional
CAKI-1 = test: Growth inhibition of human Caki1 cells; type: functional
RXF 393 = test: Growth inhibition of human RXF393 cells; type: functional
MDA-MB-231 = test: Growth inhibition of human MDA-MB-231 cells; type: functional
BT-549 = test: Growth inhibition of human BT549 cells; type: functional
T47D = test: Growth inhibition of human T47D cells; type: functional; conditions: read-out: pTGI
MDA-MB-435 [1] = test: Cytotoxicity against human MDA-MB-435 cells after 48 hrs by SRB assay; type: functional, cell-based; conditions: MDA-MB-435, 48 h
A10 = test: Induction of interphase microtubule depolymerization in rat A10 cells; type: functional, cell-based
MDA-MB-435 [2] = test: Ratio of EC50 for interphase microtubule depolymerization in rat A10 cells to IC50 for cytotoxicity against human MDA-MB-435 cells; type: functional
[3] = Aqueous solubility of the compound; type: physicochemical
Method in brief: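 Maximum aqueous solubility was measured with a modified filter-plate solubility protocol.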

COc1ccc(OC)c([C@H]2[C@H](c3cc(OC)c(OC)c(OC)c3)C(C)=NN2C(C)=O)c1 (relative stereo)
IC50 (L1210): > 100 µM
IC50 (B16): > 100 µM

COc1cc([C@@H]2C(C)=NN(C(C)=O)[C@H]2c2ccc([N+](=O)[O-])cc2)cc(OC)c1OC (relative stereo)
IC50 (L1210): > 100 µM
IC50 (B16): > 100 µM

COc1ccc([C@H]2[C@H](c3cc(OC)c(OC)c(OC)c3)C(C)=NN2C(C)=O)cc1 (relative stereo)
IC50 (L1210): 8.4 µM
IC50 (B16): 95 µM

COc1ccc([C@H]2[C@H](c3cc(OC)c(OC)c(OC)c3)C(C)=NN2C(C)=O)cc1O (relative stereo)
IC50 (L1210): 3.3 µM
IC50 (B16): 6.8 µM
GI50 (HL-60(TB)): 1780 nM
TGI (HL-60(TB); read-out: pTGI (converted)): 7.76 µM
GI50 (MOLT-4): 5.75 µM
TGI (MOLT-4; read-out: pTGI): > 100 µM
GI50 (NCI-H23): 3.72 µM
TGI (NCI-H23; read-out: pTGI): > 100 µM
GI50 (NCI-H322M): 4.27 µM
TGI (NCI-H322M; read-out: pTGI (converted)): 51.3 µM
GI50 (NCI-H522): 372 nM
TGI (NCI-H522; read-out: pTGI (converted)): 11.7 µM
GI50 (HCT-116): 3.02 µM
TGI (HCT-116; read-out: pTGI (converted)): 34.7 µM
GI50 (SF-295): 2570 nM
TGI (SF-295; read-out: pTGI): > 100 µM
GI50 (SF-539): 741 nM
TGI (SF-539; read-out: pTGI (converted)): 4.37 µM
GI50 (SNB-19): 4.37 µM
TGI (SNB-19; read-out: pTGI): > 100 µM
GI50 (U-251): 3.24 µM
TGI (U-251; read-out: pTGI): > 100 µM
GI50 (LOX IMVI): 2240 nM
TGI (LOX IMVI; read-out: pTGI): > 100 µM
GI50 (Malme-3M): 891 nM
TGI (Malme-3M; read-out: pTGI): > 100 µM
GI50 (SK-MEL-5): 1170 nM
TGI (SK-MEL-5; read-out: pTGI (converted)): 14.1 µM
GI50 (UACC-257): > 100 µM
TGI (UACC-257; read-out: pTGI): > 100 µM
GI50 (SK-OV-3): 2190 nM
TGI (SK-OV-3; read-out: pTGI (converted)): 9.55 µM
GI50 (CAKI-1): 5.37 µM
TGI (CAKI-1; read-out: pTGI): > 100 µM
GI50 (RXF 393): 3.09 µM
TGI (RXF 393; read-out: pTGI): > 100 µM
GI50 (MDA-MB-231): 4.07 µM
TGI (MDA-MB-231; read-out: pTGI): > 100 µM
GI50 (BT-549): 1450 nM
TGI (BT-549; read-out: pTGI): > 100 µM
TGI (T47D): > 100 µM
IC50 (MDA-MB-435 [1]): 900 nM
EC50 (A10): 4.1 µM
Ratio (MDA-MB-435 [2]): 4.5
solubility [3]: 372 µM (≈ 154 µg/mL)

COc1cc([C@@H]2C(C)=NN(C(C)=O)[C@H]2c2cccc([N+](=O)[O-])c2)cc(OC)c1OC (relative stereo)
IC50 (L1210): > 100 µM
IC50 (B16): > 100 µM

COc1cc([C@@H]2C(C)=NN(C(C)=O)[C@H]2c2ccc(Cl)cc2)cc(OC)c1OC (relative stereo)
IC50 (L1210): > 100 µM
IC50 (B16): > 100 µM

COc1cc([C@@H]2C(C)=NN(C(C)=O)[C@H]2c2ccc(C)cc2)cc(OC)c1OC (relative stereo)
IC50 (L1210): 6 µM
IC50 (B16): 45.5 µM

COc1cc([C@@H]2C(C)=NN(C(C)=O)[C@H]2c2ccc(Br)cc2)cc(OC)c1OC (relative stereo)
IC50 (L1210): 33 µM
IC50 (B16): > 100 µM

COc1cc([C@@H]2C(C)=NN(C(C)=O)[C@H]2c2ccccc2)cc(OC)c1OC (relative stereo)
IC50 (L1210): 47 µM
IC50 (B16): > 100 µM

COc1cc([C@@H]2C(C)=NN(C(C)=O)[C@H]2c2ccc(Cl)c(Cl)c2)cc(OC)c1OC (relative stereo)
IC50 (L1210): 36 µM
IC50 (B16): > 100 µM

COc1ccc([C@H]2[C@H](c3cc(OC)c(OC)c(OC)c3)C(C)=NN2C(C)=O)cc1[N+](=O)[O-] (relative stereo)
IC50 (L1210): 32.5 µM
IC50 (B16): > 100 µM

COc1ccc(/C=C\c2cc(OC)c(OC)c(OC)c2)cc1O [COMBRETASTATIN A4]
IC50 (L1210): 0.003 µM
IC50 (B16): 0.002 µM

COc1ccc([C@H]2[C@H](c3cc(OC)c(OC)c(OC)c3)C(C)=NN2C(C)=O)cc1OC (relative stereo)
IC50 (L1210): 34 µM
IC50 (B16): > 100 µM

COc1cc([C@@H]2C(C)=NN(C(C)=O)[C@H]2c2cc(OC)c(OC)c(OC)c2)cc(OC)c1OC (relative stereo)
IC50 (L1210): > 100 µM
IC50 (B16): > 100 µM
